# Assay results gathered from unrelated publications.
# Lines come from different studies, so protocols differ.
Compound,host,sample,route,dose,setting,Tmax [h]
C[C@H](Nc1ncnc2[nH]cnc12)c1cc2cccc(Cl)c2c(=O)n1-c1ccccc1,male Wistar rat,plasma,oral,25 mg/kg,single dose,2
COc1nc(-c2cc(C)c(N[C@@H](C)c3cc(F)cc(F)c3)nn2)ccc1-n1cnc(C)c1,male Sprague-Dawley rat,plasma,oral,5 mg/kg,single dose,5.3
CCc1cc(C(=O)NC)c2nccc(N3CCc4c(cc(Cn5ccnc5)cc4-c4cn(C)nc4C(F)(F)F)C3=O)c2c1,male Sprague-Dawley rat,plasma,oral,50 mg/kg,single dose,0.8
CNC(=O)c1c(C)oc2cc(Oc3ncnc4cc(OC)c(OC)cc34)ccc12,Sprague-Dawley rat,plasma,oral,1 mg/kg,single dose,4.25
CC[C@H](C)[C@H](NC(=O)[C@H](Cc1ccccc1)NC(=O)[C@H](CCC(=O)O)NC(=O)[C@H](CCCNC(=N)N)NC(=O)[C@H](C)NC(=O)[C@H](C)NC(=O)[C@H](CCC(N)=O)NC(=O)[C@H](CCC(=O)O)NC(=O)[C@H](CCC(=O)O)NC(=O)[C@H](CC(C)C)NC(=O)[C@H](Cc1ccc(O)cc1)NC(=O)[C@H](CO)NC(=O)[C@H](CO)NC(=O)[C@@H](NC(=O)[C@H](CC(=O)O)NC(=O)[C@H](CO)NC(=O)[C@@H](NC(=O)[C@H](Cc1ccccc1)NC(=O)[C@@H](NC(=O)CNC(=O)[C@H](CCC(=O)O)NC(=O)[C@H](C)NC(=O)CCc1c[nH]cn1)[C@@H](C)O)[C@@H](C)O)C(C)C)C(=O)N[C@@H](C)C(=O)N[C@@H](Cc1c[nH]c2ccccc12)C(=O)N[C@@H](CC(C)C)C(=O)N[C@H](C(=O)N[C@@H](CCCNC(=N)N)C(=O)NCC(=O)N[C@@H](CCCNC(=N)N)C(=O)N[C@@H](CCCCNC(=O)COCCOCCNC(=O)COCCOCCNC(=O)CC[C@H](NC(=O)CCCCCCCCCCCCCCCCC(=O)O)C(=O)O)C(=O)O)C(C)C,rat,plasma,subcutaneous,20 nmol/kg,,10
COCCOC(=O)C1=C(C)NC(C)=C(C(=O)OC(C)C)C1c1cccc([N+](=O)[O-])c1 (stereo not shown),male Sprague-Dawley rat,plasma,oral,12 mg/kg,,0.33
N#Cc1ccc(Nc2nc(N)cc(Oc3c(F)cc(-c4ccc(C#N)cc4)cc3F)n2)cc1,Sprague-Dawley rat,plasma,oral,5 mg/kg,,4
COc1ccc2c(Cc3ccccc3F)c3n(c(=O)c2c1OC)CCc1cc2c(cc1-3)OCO2,rat,plasma,oral,5 mg/kg,,2.66
N#Cc1[nH]nnc1-c1cc(Cl)cc(/C=C/c2cccc(C(F)(F)F)c2)c1,male Sprague-Dawley rat,plasma,oral,10 mg/kg,,5.3
CNCc1cc(-c2ccccc2F)n(S(=O)(=O)c2cccnc2)c1,male Sprague-Dawley rat,plasma,oral,10 mg/kg,,1
CC(C)OC(=O)NC1CCN(Cc2cc(Cl)c3cccnc3c2O)CC1,rat,blood,intraperitoneal,30 mg/kg,,3
O=C(O)CCS(=O)(=O)O,male Sprague-Dawley rat,plasma,intravenous,10 mg/kg,,0.083
O=C(Nc1cc(F)c(F)c(F)c1)c1ccc(F)c(S(=O)(=O)NCc2cccc(B(O)O)c2)c1,male Sprague-Dawley rat,plasma,intravenous,2 mg/kg,,0.08
C=CC(=O)N1CC2CC(n3nc(-c4ccc(C(=O)Nc5ccccn5)cc4)c4c(N)ncnc43)CC2C1 (stereo not shown),male Wistar rat,plasma,oral,300 mg/kg,,4
N#Cc1[nH]nnc1-c1cccc(OCc2cc(C(F)(F)F)ccc2C(F)(F)F)c1,male Sprague-Dawley rat,plasma,oral,10 mg/kg,,1.3
Cc1c(-c2ccccc2)cccc1N1C(=O)c2cc(CN[C@H](C(=O)O)C(C)O)c(OCc3cccc(C#N)c3)cc2C1=O (stereo partly shown),Sprague-Dawley rat,plasma,oral,50 mg/kg,,0.53
